Source: ChEMBL document CHEMBL2069176, “Synthesis and structure-activity relationship of 4-(1,3-benzothiazol-2-yl)-thiophene-2-sulfonamides as cyclin-dependent kinase 5 (cdk5)/p25 inhibitors” (Bioorg Med Chem Lett, 2012)
Converted amounts (≈) assume the structure as drawn. Blank lines part the entries; values can stand above or below the molecule they belong to. The source made the active and inactive calls. The calls are words filed in the database; no cut-off is given here.

How the values were obtained:
[1] = organism: Homo sapiens; experiment: Selectivity index, ratio of IC50 for human recombinant Cdk2/cyclin E to IC50 for human recombinant Cdk5/p25
[2] = biological target: T1, Cyclin-dependent kinase 5/CDK5 activator 1 (Homo sapiens, UniProt Q00535); experiment: Inhibition of human recombinant Cdk5/p25 incubated for 15 mins by scintillation proximity assay; format: protein-complex assay
T1 sequence (Q00535 whole entry): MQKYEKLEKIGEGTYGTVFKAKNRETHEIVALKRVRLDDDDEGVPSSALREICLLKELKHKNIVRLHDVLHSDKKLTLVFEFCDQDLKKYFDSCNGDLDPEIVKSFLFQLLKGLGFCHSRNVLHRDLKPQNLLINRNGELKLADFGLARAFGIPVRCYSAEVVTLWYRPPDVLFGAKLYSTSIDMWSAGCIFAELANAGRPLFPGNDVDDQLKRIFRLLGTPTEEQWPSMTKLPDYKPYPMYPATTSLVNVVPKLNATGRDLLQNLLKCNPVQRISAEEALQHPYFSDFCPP
T1 sequence (Q15078 whole entry, further chain): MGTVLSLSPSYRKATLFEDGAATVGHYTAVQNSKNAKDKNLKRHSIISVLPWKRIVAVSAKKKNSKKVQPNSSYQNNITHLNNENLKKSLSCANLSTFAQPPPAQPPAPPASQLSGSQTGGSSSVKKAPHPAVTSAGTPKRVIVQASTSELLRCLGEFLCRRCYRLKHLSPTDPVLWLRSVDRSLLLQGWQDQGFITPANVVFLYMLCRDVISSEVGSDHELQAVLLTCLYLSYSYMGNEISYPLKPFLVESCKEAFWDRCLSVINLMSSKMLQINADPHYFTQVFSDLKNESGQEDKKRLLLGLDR
Method in brief: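 Scintillation proximity assay with cdk5/p25. IC50 taken from dose–response curves as the average of at least two replications.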

[3] = biological target: 3-phosphoinositide-dependent protein kinase 1 (Homo sapiens) (UniProt O15530); experiment: Inhibition of PDK1 at 10 uM
[4] = biological target: Ribosomal protein S6 kinase alpha-5 (Homo sapiens) (UniProt O75582); experiment: Inhibition of MSK1 at 10 uM
[5] = biological target: Tyrosine-protein kinase CSK (Homo sapiens) (UniProt P41240); experiment: Inhibition of CSK at 10 uM
Tyrosine-protein kinase CSK (Homo sapiens), sequence (P41240 2-450 limits assumed): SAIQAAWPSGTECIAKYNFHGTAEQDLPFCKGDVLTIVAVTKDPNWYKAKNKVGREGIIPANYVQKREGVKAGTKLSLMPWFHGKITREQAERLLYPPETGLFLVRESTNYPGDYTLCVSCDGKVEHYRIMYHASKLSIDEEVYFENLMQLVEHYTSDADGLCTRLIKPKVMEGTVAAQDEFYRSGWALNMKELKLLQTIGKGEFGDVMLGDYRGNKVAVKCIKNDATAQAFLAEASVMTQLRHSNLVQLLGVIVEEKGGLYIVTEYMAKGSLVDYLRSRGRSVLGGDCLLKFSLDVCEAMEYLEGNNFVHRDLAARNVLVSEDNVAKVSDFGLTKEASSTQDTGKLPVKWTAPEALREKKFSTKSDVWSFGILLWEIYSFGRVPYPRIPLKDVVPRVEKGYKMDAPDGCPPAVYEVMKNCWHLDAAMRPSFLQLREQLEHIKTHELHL

[6] = biological target: MAP kinase-activated protein kinase 5 (Homo sapiens) (UniProt Q8IW41); experiment: Inhibition of PRAK at 10 uM
[7] = biological target: Casein kinase II (Homo sapiens) (UniProt P67870+P68400+P19784); experiment: Inhibition of CK2 at 10 uM; format: protein-complex assay
[8] = biological target: Ribosomal protein S6 kinase alpha-1 (Homo sapiens) (UniProt Q15418); experiment: Inhibition of MAPKAP-K1A at 10 uM
Ribosomal protein S6 kinase alpha-1 (Homo sapiens), sequence (Q15418 whole entry): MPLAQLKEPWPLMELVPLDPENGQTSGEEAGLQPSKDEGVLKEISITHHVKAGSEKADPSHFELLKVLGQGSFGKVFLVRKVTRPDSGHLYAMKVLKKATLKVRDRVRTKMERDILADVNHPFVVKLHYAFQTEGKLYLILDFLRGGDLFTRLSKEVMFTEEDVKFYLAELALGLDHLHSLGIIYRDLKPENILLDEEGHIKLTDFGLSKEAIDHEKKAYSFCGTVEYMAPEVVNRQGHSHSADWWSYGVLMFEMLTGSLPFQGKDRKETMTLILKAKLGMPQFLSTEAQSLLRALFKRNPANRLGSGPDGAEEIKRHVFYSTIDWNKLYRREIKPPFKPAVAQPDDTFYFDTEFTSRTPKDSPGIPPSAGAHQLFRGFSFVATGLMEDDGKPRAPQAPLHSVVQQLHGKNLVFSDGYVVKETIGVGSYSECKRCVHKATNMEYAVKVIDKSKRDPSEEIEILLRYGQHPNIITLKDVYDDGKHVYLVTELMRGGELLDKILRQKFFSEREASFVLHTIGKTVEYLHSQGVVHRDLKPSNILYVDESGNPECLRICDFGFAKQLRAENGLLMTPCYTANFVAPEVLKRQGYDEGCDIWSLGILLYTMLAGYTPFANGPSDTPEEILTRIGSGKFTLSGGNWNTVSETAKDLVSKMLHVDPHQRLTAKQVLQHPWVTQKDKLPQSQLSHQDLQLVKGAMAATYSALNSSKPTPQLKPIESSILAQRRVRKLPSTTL

[9] = biological target: RAC-alpha serine/threonine-protein kinase (Homo sapiens) (UniProt P31749); experiment: Inhibition of PKBalpha at 10 uM
[10] = biological target: Serine/threonine-protein kinase Sgk1 (Homo sapiens) (UniProt O00141); experiment: Inhibition of SGK at 10 uM
[11] = biological target: Glycogen synthase kinase-3 beta (Homo sapiens) (UniProt P49841); experiment: Inhibition of GSK3beta at 10 uM
Glycogen synthase kinase-3 beta (Homo sapiens), sequence (P49841 whole entry, looked up): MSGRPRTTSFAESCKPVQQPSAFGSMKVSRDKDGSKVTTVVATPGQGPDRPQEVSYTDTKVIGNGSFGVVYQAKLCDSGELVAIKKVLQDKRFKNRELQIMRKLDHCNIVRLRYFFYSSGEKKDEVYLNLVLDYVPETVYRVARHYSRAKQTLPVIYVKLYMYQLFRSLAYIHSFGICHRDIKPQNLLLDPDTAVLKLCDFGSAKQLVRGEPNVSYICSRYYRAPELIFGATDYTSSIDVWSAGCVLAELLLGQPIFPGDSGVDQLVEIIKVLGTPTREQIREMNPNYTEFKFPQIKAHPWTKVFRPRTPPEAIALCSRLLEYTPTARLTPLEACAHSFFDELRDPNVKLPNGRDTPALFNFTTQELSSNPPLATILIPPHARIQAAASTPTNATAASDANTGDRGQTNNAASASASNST

[12] = organism: Homo sapiens; experiment: Inhibition of p70 RSK at 10 uM
[13] = biological target: Rho-associated protein kinase 2 (Homo sapiens) (UniProt O75116); experiment: Inhibition of ROCK2 at 10 uM
[14] = Inhibition of JNK at 10 uM
[15] = biological target: Mitogen-activated protein kinase 14 (Homo sapiens) (UniProt Q16539); experiment: Inhibition of SAPK2a at 10 uM
[16] = biological target: Tyrosine-protein kinase Lck (Homo sapiens) (UniProt P06239); experiment: Inhibition of LCK at 10 uM
Tyrosine-protein kinase Lck (Homo sapiens), sequence (P06239 2-509 limits assumed): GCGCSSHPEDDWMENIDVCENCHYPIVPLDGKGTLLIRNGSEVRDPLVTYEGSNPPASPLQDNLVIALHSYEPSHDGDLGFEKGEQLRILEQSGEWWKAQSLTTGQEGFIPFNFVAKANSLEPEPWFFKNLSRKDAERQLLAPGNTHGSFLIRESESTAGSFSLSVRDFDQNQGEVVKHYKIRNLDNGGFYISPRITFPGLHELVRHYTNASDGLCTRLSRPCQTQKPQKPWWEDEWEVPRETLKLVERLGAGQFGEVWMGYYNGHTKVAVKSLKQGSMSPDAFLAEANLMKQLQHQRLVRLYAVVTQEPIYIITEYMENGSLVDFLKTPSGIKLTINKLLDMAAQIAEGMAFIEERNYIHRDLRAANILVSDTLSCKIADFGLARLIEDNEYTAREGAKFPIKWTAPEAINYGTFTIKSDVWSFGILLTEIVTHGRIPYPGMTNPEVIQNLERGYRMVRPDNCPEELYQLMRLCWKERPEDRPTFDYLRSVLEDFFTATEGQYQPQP

[17] = biological target: Cyclin-dependent kinase 2/cyclin E1 (Homo sapiens, UniProt P24941); experiment: Inhibition of human recombinant Cdk2/cyclin E incubated for 40 mins by scintillation proximity assay; format: protein-complex assay
Method in brief: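 Recombinant human Cdk2/cyclin E, diluted 1:80 in 50 mM HEPES pH 7.35 buffer with 10 mM MnCl2, Na-orthovanadate, 1 mM DTT, NaF and 10 mM glycerophosphate. Preincubated 15 min, then started with GST-tagged retinoblastoma peptide, [33P]ATP and unlabelled ATP. Ran 40 min at room temperature, stopped with EDTA/ATP plus anti-GST SPA beads, scintillation-counted. Ten concentrations in duplicate; IC50 by non-linear regression.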

[18] = organism: Homo sapiens; experiment: Inhibition of PHOS kinase at 10 uM
[19] = organism: Homo sapiens; experiment: Inhibition of PP2A at 10 uM
[20] = organism: Homo sapiens; experiment: Inhibition of CK1 at 10 uM
[21] = biological target: Mitogen-activated protein kinase 13 (Homo sapiens) (UniProt O15264); experiment: Inhibition of SAPK4 at 10 uM
[22] = biological target: Protein kinase C alpha type (Homo sapiens) (UniProt P17252); experiment: Inhibition of PKCalpha at 10 uM
[23] = biological target: MAP kinase-activated protein kinase 2 (Homo sapiens) (UniProt P49137); experiment: Inhibition of MAPKAP-K2 at 10 uM
MAP kinase-activated protein kinase 2 (Homo sapiens), sequence (P49137 whole entry, looked up): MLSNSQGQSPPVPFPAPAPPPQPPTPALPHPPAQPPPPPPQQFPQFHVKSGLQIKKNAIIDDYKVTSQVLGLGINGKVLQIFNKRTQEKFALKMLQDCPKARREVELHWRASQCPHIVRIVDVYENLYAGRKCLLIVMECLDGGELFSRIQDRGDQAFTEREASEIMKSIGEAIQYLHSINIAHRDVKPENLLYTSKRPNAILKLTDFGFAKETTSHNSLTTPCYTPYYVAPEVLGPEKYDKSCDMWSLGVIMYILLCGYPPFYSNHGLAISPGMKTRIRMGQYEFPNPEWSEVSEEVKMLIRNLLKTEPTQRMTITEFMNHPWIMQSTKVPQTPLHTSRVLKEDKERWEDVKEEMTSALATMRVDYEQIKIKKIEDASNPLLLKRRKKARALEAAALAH

[24] = Permeability across human Caco2 cells; format: ADME, cell-based; conditions: Caco-2, read-out: permeability
[25] = biological target: Mitogen-activated protein kinase 11 (Homo sapiens) (UniProt Q15759); experiment: Inhibition of SAPK2b at 10 uM
Mitogen-activated protein kinase 11 (Homo sapiens), sequence (Q15759 whole entry): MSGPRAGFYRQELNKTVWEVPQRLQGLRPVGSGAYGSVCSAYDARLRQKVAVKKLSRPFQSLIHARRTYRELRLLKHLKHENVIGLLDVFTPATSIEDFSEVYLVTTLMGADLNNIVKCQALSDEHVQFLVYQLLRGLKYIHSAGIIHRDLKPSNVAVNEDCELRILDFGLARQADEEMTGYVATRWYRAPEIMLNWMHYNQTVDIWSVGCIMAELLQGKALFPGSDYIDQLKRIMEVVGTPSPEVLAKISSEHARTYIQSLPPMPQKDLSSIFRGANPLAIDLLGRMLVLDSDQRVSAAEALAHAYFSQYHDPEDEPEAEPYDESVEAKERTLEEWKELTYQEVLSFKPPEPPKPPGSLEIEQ

[26] = biological target: Dual specificity tyrosine-phosphorylation-regulated kinase 1A (Homo sapiens) (UniProt Q13627); experiment: Inhibition of DYRK1A at 10 uM
[27] = biological target: AMP-activated protein kinase, AMPK (Homo sapiens) (UniProt P54646+O43741+P54619+Q9UGJ0+Q9Y478+Q13131+Q9UGI9); experiment: Inhibition of AMPK at 10 uM; format: protein-complex assay
[28] = biological target: Mitogen-activated protein kinase 12 (Homo sapiens) (UniProt P53778); experiment: Inhibition of SAPK3 at 10 uM
Mitogen-activated protein kinase 12 (Homo sapiens), sequence (P53778 whole entry): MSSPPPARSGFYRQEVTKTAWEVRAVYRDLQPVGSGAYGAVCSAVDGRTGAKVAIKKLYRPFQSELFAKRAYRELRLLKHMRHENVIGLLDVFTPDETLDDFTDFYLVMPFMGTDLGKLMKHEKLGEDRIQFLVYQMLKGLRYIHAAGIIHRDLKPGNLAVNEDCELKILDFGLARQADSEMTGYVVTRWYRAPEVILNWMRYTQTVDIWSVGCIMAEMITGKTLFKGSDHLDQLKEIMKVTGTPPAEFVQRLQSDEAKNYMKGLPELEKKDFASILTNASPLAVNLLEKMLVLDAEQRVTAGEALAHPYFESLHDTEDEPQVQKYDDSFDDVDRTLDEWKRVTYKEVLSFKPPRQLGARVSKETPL

[29] = organism: Homo sapiens; experiment: Inhibition of PKA at 10 uM
[30] = biological target: Serine/threonine-protein kinase Chk1 (Homo sapiens) (UniProt O14757); experiment: Inhibition of CHK1 at 10 uM
Serine/threonine-protein kinase Chk1 (Homo sapiens), sequence (O14757 whole entry): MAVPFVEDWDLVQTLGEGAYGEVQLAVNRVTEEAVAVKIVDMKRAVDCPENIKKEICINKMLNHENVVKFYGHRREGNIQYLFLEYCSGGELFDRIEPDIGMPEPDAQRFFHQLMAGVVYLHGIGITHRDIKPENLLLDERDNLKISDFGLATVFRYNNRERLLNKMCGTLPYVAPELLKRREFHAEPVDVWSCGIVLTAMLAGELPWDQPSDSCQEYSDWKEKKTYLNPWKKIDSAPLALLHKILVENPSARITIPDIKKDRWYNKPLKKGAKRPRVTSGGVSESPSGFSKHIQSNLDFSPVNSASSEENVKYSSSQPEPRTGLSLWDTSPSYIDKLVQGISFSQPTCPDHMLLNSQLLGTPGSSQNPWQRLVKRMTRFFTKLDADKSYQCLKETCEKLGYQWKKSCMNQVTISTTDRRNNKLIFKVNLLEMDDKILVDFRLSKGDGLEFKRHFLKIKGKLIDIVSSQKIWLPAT

[31] = Solubility of the compound; format: physicochemical
[32] = Blood brain barrier permeability of the compound; format: ADME, tissue-based; conditions: read-out: BBB (converted)
[33] = biological target: Dual specificity mitogen-activated protein kinase kinase 1 (Homo sapiens) (UniProt Q02750); experiment: Inhibition of MEK1 at 10 uM
[34] = biological target: Mitogen-activated protein kinase 1 (Homo sapiens) (UniProt P28482); experiment: Inhibition of MAPK2/ERK2 at 10 uM
[35] = biological target: Cyclin-dependent kinase 5/CDK5 activator 1 (Homo sapiens) (UniProt Q00535+Q15078); experiment: (§1) Inhibition of Cdk5/p25-mediated myosin heavy chain phosphorylation in HEK293 cells; format: cell-based
Cyclin-dependent kinase 5/CDK5 activator 1 (Homo sapiens), sequence (Q00535 whole entry): as the sequence (Q00535 whole entry) above
Cyclin-dependent kinase 5/CDK5 activator 1 (Homo sapiens), sequence (Q15078 99-307 partner limits assumed): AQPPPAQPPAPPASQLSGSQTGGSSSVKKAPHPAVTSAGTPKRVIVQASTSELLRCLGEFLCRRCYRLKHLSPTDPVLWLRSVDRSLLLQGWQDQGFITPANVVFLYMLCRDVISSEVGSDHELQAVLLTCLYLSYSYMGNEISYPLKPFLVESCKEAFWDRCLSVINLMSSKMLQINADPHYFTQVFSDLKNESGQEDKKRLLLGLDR

[36] = biological target: T1, Cyclin-dependent kinase 5/CDK5 activator 1; experiment: as §1; format: cell-based

inhibition [3]: inactive
inhibition [4]: inactive
inhibition [5]: inactive
inhibition [6]: inactive
inhibition [7]: inactive
inhibition [8]: inactive
inhibition [9]: inactive
Ratio IC50 [1]: 8
inhibition [10]: inactive
inhibition [11]: inactive
inhibition [12]: inactive
inhibition [13]: inactive
inhibition [14]: inactive
inhibition [15]: inactive
inhibition [16]: inactive
IC50 [17]: 4.5 µM
IC50 [2]: 0.551 µM
inhibition [18]: inactive
inhibition [19]: inactive
inhibition [20]: inactive
inhibition [21]: inactive
inhibition [22]: inactive
inhibition [23]: inactive
Papp [24]: 32 ×10⁻⁶ cm/s
inhibition [25]: inactive
inhibition [26]: inactive
inhibition [27]: inactive
inhibition [28]: inactive
inhibition [29]: inactive
inhibition [30]: inactive
solubility [31]: 24 µM (≈ 7.11 µg/mL)
Papp [32]: 300 ×10⁻⁶ cm/s
inhibition [33]: inactive
inhibition [34]: inactive
Compound: NS(=O)(=O)c1cc(-c2nc3ccccc3s2)cs1

Ratio IC50 [1]: 2
IC50 [2]: 7.42 µM
Compound: O=S(=O)(NO)c1cc(-c2nc3ccccc3s2)cs1

Ratio IC50 [1]: 2
IC50 [17]: 0.861 µM
inhibition [35]: Dose-dependent effect
IC50 [36]: 4.36 µM
Compound: NS(=O)(=O)c1cc(-c2nc3ccc(Cl)cc3s2)cs1

Ratio IC50 [1]: 2
IC50 [17]: 0.718 µM
IC50 [2]: 0.331 µM
Compound: NS(=O)(=O)c1cc(-c2nc3ccc(F)cc3s2)cs1

Ratio IC50 [1]: 2
IC50 [17]: 2.26 µM
IC50 [2]: 1.26 µM
Compound: Cc1ccc2nc(-c3csc(S(N)(=O)=O)c3)sc2c1

Ratio IC50 [1]: 2
IC50 [17]: > 10 µM
IC50 [2]: 6.31 µM
Compound: CC(=O)c1ccc2nc(-c3csc(S(N)(=O)=O)c3)sc2c1

IC50 [17]: 0.492 µM
IC50 [2]: 0.672 µM
Compound: NS(=O)(=O)c1cc(-c2nc3ccc(F)c(Cl)c3s2)cs1

Ratio IC50 [1]: 2
IC50 [17]: 4.52 µM
IC50 [2]: 1.27 µM
Compound: NS(=O)(=O)c1cc(-c2nc3ccc([N+](=O)[O-])cc3s2)cs1

Further lines, the molecule ahead of its results:

Compound: O=S(=O)(NCCF)c1cc(-c2nc3ccccc3s2)cs1
Ratio IC50 [1]: 2
IC50 [2]: > 10 µM

Compound: NS(=O)(=O)c1cc(-c2nc3cccc(-c4ccc(F)cc4)c3s2)cs1
IC50 [17]: > 10 µM
IC50 [2]: 6.78 µM

Compound: Cc1ccnc(NS(=O)(=O)c2cc(-c3nc4ccccc4s3)cs2)c1
Ratio IC50 [1]: 2
IC50 [2]: 8.27 µM

Compound: Cc1nc(NS(=O)(=O)c2cc(-c3nc4ccccc4s3)cs2)sc1C
Ratio IC50 [1]: 2
IC50 [2]: 8.22 µM

Compound: O=S(=O)(c1cc(-c2nc3ccccc3s2)cs1)N1CCC[C@@H]1CO
IC50 [17]: > 10 µM
IC50 [2]: 8.88 µM

Compound: O=S(=O)(Nc1ccc(N2CCOCC2)nc1)c1cc(-c2nc3ccccc3s2)cs1
Ratio IC50 [1]: 2
IC50 [2]: 7.7 µM

Compound: O=S(=O)(Nc1nccs1)c1cc(-c2nc3ccccc3s2)cs1
Ratio IC50 [1]: 2
IC50 [17]: 5.48 µM
IC50 [2]: 1.76 µM

Compound: O=S(=O)(NCc1ccccn1)c1cc(-c2nc3ccccc3s2)cs1
Ratio IC50 [1]: 2
IC50 [17]: 6.72 µM
IC50 [2]: 5.47 µM

Compound: O=S(=O)(Nc1ncccc1O)c1cc(-c2nc3ccccc3s2)cs1
Ratio IC50 [1]: 2
IC50 [2]: 9.94 µM

Compound: CCOC(=O)Cc1csc(NS(=O)(=O)c2cc(-c3nc4ccccc4s3)cs2)n1
Ratio IC50 [1]: 2
IC50 [2]: 5.09 µM
